GRK2 aptamer HTS: blocks RNA aptamer binding to human GRK2; bead flow cytometry, FAM-aptamer displacement from GRK2; inhibition of aptamer binding, % at 10 µM; actives 0.59% (n = 330,000); AID 488847;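 active = inhibition of aptamer binding above 40%, roughly 3 SD of noise, on plates passing a quality check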;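 note: median bead fluorescence of bound FAM aptamer so fluorescent compounds give negative values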
LMPTP block: blocks human LMPTP phosphatase | inhibition, % at 20 µM | P24666 | actives 0.22% (n = 360,000) | recombinant LMPTP-A, OMFP fluorogenic substrate, fluorescence intensity;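 active = compounds that cut the enzyme signal by at least half of the control window in the single-dose screen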
Target sequence (P24666 whole entry, looked up): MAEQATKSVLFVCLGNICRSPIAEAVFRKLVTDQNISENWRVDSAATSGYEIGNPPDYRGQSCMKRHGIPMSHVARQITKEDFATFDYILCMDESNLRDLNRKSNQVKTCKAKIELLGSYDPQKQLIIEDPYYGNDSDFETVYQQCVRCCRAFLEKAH
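material = LMPTP-A | quantity = 0.625 nM enzyme | reagent = OMFP substrate, 400 µM final | buffer or medium = Bis-Tris pH 6.0, DTT, detergent | detection = endpoint fluorescence intensity from OMFP dephosphorylation | dosing = single 20 µM dose | read-out basis = % inhibition relative to no-enzyme and uninhibited control wells | control set = no-enzyme and uninhibited controls | timing = 50 min at room temperature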
DNMT1 inh: inhibitors of human DNMT1; DNMT1 molecular beacon, Hinp1I cleavage, fluorescence; AID 588458; inhibition (reported as % activation of signal), % at 10 µM; P26358; actives 0.83% (n = 360,000); in the data active = inhibition above about 50%
Scp1 inh: inhibitors of human Scp-1 phosphatase; Q9GZU7; Recombinant Scp1, phosphopeptide, malachite green phosphate absorbance; inhibition, % at 20 µM; actives 0.88% (n = 340,000); AID 493091;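 active = inhibition above about 50% at 20 µM, limit read from the data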
Target sequence (Q9GZU7 76-261 limits assumed): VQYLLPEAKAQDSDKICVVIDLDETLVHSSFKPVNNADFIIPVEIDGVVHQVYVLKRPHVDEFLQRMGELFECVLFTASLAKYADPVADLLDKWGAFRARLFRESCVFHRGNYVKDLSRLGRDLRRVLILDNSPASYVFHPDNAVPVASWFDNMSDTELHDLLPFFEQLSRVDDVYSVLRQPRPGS
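Test system: SCP-1 catalytic domain; Buffer or medium: Acidic Tris acetate buffer with magnesium and detergent; Also added: Phosphorylated 17-residue peptide substrate; Compound: single 20 µM dose, 1% DMSO; Schedule: enzyme reaction 45 min at room temperature, colour 5 min, stabilisation 30 min; Signal: Phosphate-binding colour reagent, absorbance read at 630 nm.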
SUMO1-SIM PPI: alters human SUMO1 binding to SIM partners; inhibition, % at 20 µM; SUMO1 binding to a labelled peptide, TR-FRET, 1 h; P63165; actives 0.33% (n = 360,000); in the data active = inhibition above about 37%
Target sequence (P63165 whole entry, looked up): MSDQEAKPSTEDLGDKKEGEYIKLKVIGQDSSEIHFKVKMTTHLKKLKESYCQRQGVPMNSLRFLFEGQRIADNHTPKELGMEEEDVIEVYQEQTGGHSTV
STEP block: inhibitors of human striatal-enriched phosphatase STEP. P54829. recombinant STEP, OMFP fluorogenic substrate, fluorescence. inhibition, % at 20 µM. actives 0.25% (n = 360,000). AID 588621;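 active = inhibition at 20 µM, scaled per plate between control wells, above about 37%, limit read from the data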
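material = STEP tyrosine phosphatase | reagent = fluorogenic phosphatase substrate OMFP at 25 µM final | doses = single compound dose of 20 µM, 1% DMSO final | schedule = 20 min reaction, room temperature, in the dark | measured by = fluorescence, 480/540 nm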
Large screens that a line does not name were inactive. Most compounds without a hit are left out; they make up all but 2.2% or so of the library.

CCOc1ccc(C(=O)Nc2ccc(NC(=O)c3cccs3)cc2)cc1[N+](=O)[O-]	none
c1ccc(-c2nc(NCCCn3ccnc3)c3ccccc3n2)cc1	LMPTP block 57
Oc1ccc(Nc2nc3ccccc3nc2Nc2ccc(O)cc2)cc1	Scp1 inh 60.3
COc1ccc(C(=O)Nc2nnc(CC(=O)N/N=C/c3ccc(O)cc3O)s2)cc1	SUMO1-SIM PPI 79 (no result: Scp1 inh)
COc1ccccc1-c1cc(NC=O)c2ncc(-c3cccc(C(F)(F)F)c3)n2c1	none (no result: GRK2 aptamer HTS, Scp1 inh)
CC(=O)/C=N/Nc1ccccc1	none
COC(=O)[C@@]12C[C@@H](CC(=O)NCCCCc3ccccc3)C(=O)N(Cc3ccco3)C1=CCC(C)(C)C2	none (no result: GRK2 aptamer HTS, DNMT1 inh, Scp1 inh, STEP block)
CN(Cc1ccccc1)C(=O)C1(C)CCN1C(=O)Cc1ccc(Cl)cc1Cl (stereo unspecified)	none (no result: GRK2 aptamer HTS, Scp1 inh)
Cc1ccccc1NC1=C/C(=N\S(=O)(=O)c2cccs2)c2ccccc2C1=O	DNMT1 inh 69
Oc1c(Cl)cc(Cl)cc1Sc1cc(Cl)cc(Cl)c1O	none (no result: LMPTP block, DNMT1 inh, Scp1 inh, SUMO1-SIM PPI, STEP block)
CCCCN1C(=O)C(CC(=O)NCc2cccc3ccccc23)CC(C(=O)N2CCOCC2)=C1C (stereo unspecified)	none (no result: GRK2 aptamer HTS, Scp1 inh)
NC(=S)NNc1cccc2cccnc12	LMPTP block 50.5
Cn1c(SCC(=O)Nc2ccc3nc(SCC(=O)N4CCCC4)sc3c2)nnc1-c1ccc(N)cc1	Scp1 inh 64.8, SUMO1-SIM PPI 63.1 (no result: GRK2 aptamer HTS)
CC(=O)N(C(C)=O)c1ccc(Oc2ccc(Oc3ccc(N(C(C)=O)C(C)=O)cc3)cc2)cc1	none (no result: GRK2 aptamer HTS, Scp1 inh)
COc1ccc(-c2c(C(C)=O)c(C)nc3sc4c(c23)NC(c2ccccc2)NC4=O)cc1 (stereo unspecified)	SUMO1-SIM PPI 39.9
COC/C=C/C1=CC2=CC(=O)C(C)(OC(=O)C3CCCC3)C(=O)C2=CO1 (stereo unspecified)	none
COc1cc2c(cc1OC)-c1cc3ccc(OC)c(OC)c3c[n+]1CC2	none
O=c1c2ccccc2sn1-c1ccccc1	Scp1 inh 65
Cc1ccc(NC2=C/C(=N/S(=O)(=O)c3cccs3)c3ccccc3C2=O)cc1	none
O=C(Nc1nccs1)c1cccc(N2C(=O)c3cccc4c([N+](=O)[O-])ccc(c34)C2=O)c1	DNMT1 inh 78.1
CCC(CO)Oc1cc(NC(=O)c2ccc(N)cc2)c2ncn(C(C)C)c2c1 (stereo unspecified)	SUMO1-SIM PPI 102
C[N+]12CCCCC1C(COC(=O)c1ccc3c(c1)OCO3)CCC2 (stereo unspecified)	Scp1 inh 106.0
O=C(Cc1ccccc1)Nc1ccc(N2CCOCC2)cc1	none
Cc1ccc([N+](=O)[O-])cc1N=Nc1c(-c2ccc([N+](=O)[O-])cc2)[nH]n(C(N)=S)c1=O	Scp1 inh 63 (no result: GRK2 aptamer HTS)
COc1ccc(C2/C(=C(/O)c3cnn(-c4ccccc4)c3C)C(=O)C(=O)N2CCN(C)C)cc1OC (stereo unspecified)	none (no result: GRK2 aptamer HTS)
COc1ccc(-c2nc3ccccc3c(=O)n2N)cc1	none
COc1ccc(N(CC(=O)NC2CC3CCC2C3)S(=O)(=O)c2ccc(C)cc2)cc1Cl (stereo unspecified)	none (no result: GRK2 aptamer HTS, Scp1 inh)
CCOC(=O)C1=C(O)/C(=C\c2cccs2)N=C1C	none
O=C(COC(=O)c1ccccc1)Nc1ncc([N+](=O)[O-])s1	LMPTP block 65, DNMT1 inh 93, Scp1 inh 83, SUMO1-SIM PPI 58
O=C(COc1ccc(CNC[C@H]2O[C@@H](n3ccc(=O)[nH]c3=O)[C@H](O)[C@@H]2O)cc1)Nc1ccccn1	none (no result: GRK2 aptamer HTS, Scp1 inh)
COc1cccc(/C=N/NC(=O)c2cc3cc([N+](=O)[O-])ccc3s2)c1O	GRK2 aptamer HTS 87, LMPTP block 88, DNMT1 inh 99, STEP block 97
O=c1ccc2[n+]([O-])c3ccc(O)cc3oc-2c1	DNMT1 inh 58 (no result: GRK2 aptamer HTS)
Cc1ccccc1Oc1ccc2c(c1)[C@@H]1C[C@H](N(C)C(=O)c3ccco3)[C@H]([C@H](C)O)C(=O)N1CC2	none (no result: GRK2 aptamer HTS, Scp1 inh)
CC(C)(C)OC(=O)NCCCCCNC(=O)c1nc[nH]c1C(=O)N1CCN(C(=O)OC(C)(C)C)CC1	none
N/C(=N\NS(=O)(=O)c1ccc(Cl)cc1)c1ccccn1	GRK2 aptamer HTS 41
Nc1c(S(=O)(=O)O)cc(NC(=O)c2ccccc2)c2c1C(=O)c1ccccc1C2=O	Scp1 inh 71, SUMO1-SIM PPI 69
Nc1c(/C=C2/C=CC(=O)C(O)=C2)c(=O)nc2sc(CC(=O)N3CCCCC3)nn12	GRK2 aptamer HTS 41, LMPTP block 65, DNMT1 inh 81, Scp1 inh 72, SUMO1-SIM PPI 45
